Experimental data reported in ChEMBL document CHEMBL1145604, “Fragment-based discovery of hepatitis C virus NS5b RNA polymerase inhibitors” (Bioorg Med Chem Lett, 2008).

Columns and labels:
[1] = Inhibition of HCV NS5b RNA polymerase assessed as [3H]UTP incorporation into RNA; parameters: species or system Hepacivirus hominis
How it was run: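 NS5B570n-BK (200 nM) with poly-A:oligo U₁₆ template:primer (8.4 µg/mL), 2.1 µCi tritiated UTP, 1 µM ATP, CTP, GTP in 40 mM Tris-HCl pH 8.0, NaCl, 4 mM DTT, 4 mM MgCl₂; compound serially diluted in DMSO. 2 h at 30 °C, TCA stop, filtration, scintillation counting. IC50 from duplicate means.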

[2] = Binding affinity to HCV NS5b RNA polymerase by SPR assay; parameters: species or system Hepacivirus hominis
Hepatitis C virus = assay: Antiviral activity against Hepatitis C virus by replicon assay; assay type: functional, organism-based, Hepacivirus hominis

SMILES	IC50 [1]	Kd [2]	EC50 (Hepatitis C virus)
Nc1ccc(Br)cc1C(=O)Nc1ccccc1Cl	178 µM		
CC(C)NC(=O)c1cc(Br)ccc1NC(=O)CCC(=O)O	> 500 µM		
C[C@@H]1C[C@H](C)CN(C(=O)c2cc(Br)ccc2NS(C)(=O)=O)C1	7.5 µM		
O=C(O)CCC(=O)Nc1ccc(Br)cc1C(=O)NCC1CCCCC1	> 500 µM		
C[C@@H]1C[C@H](C)CN(C(=O)c2cc(Br)ccc2NC(=O)CCC(=O)c2cccs2)C1	0.44 µM	0.97 µM	4.3 µM
CC(=O)Nc1ccc(Br)cc1C(=O)N1C[C@H](C)C[C@H](C)C1	11 µM	1.7 µM	
O=C(O)CCC(=O)Nc1ccc(Br)cc1C(=O)N1CCSCC1	533 µM		
Nc1ccc(Br)cc1C(=O)NCc1ccccc1	> 500 µM		
Nc1ccc(Br)cc1C(=O)N1CCOCC1	> 500 µM		
C[C@@H]1C[C@H](C)CN(C(=O)c2cc(Br)ccc2NC(=O)NCc2ccc(N(C)C)cc2)C1	1 µM	0.8 µM	4.9 µM
C[C@@H]1C[C@H](C)CN(C(=O)c2cc(Br)ccc2NC(=O)CCC(=O)c2cccnc2)C1	0.59 µM	1.04 µM	7.9 µM
CC1CCCN(C(=O)c2cc(Br)ccc2N)C1 (stereo not given)	170 µM	192 µM	
Cc1cnc(CNC(=O)Nc2ccc(Br)cc2C(=O)N2C[C@H](C)C[C@H](C)C2)cn1	0.36 µM	0.35 µM	6.9 µM
C[C@@H]1C[C@H](C)CN(C(=O)c2cc(Br)ccc2NC(=O)CC(=O)N(C)C)C1	11 µM		
COC(=O)CCC(=O)Nc1ccc(Br)cc1C(=O)N1C[C@H](C)C[C@H](C)C1	2.1 µM		
C[C@@H]1C[C@H](C)CN(C(=O)c2cc(Br)ccc2NC(=O)CNC(=O)c2cccnc2)C1	0.43 µM	0.57 µM	5.7 µM
C[C@@H]1C[C@H](C)CN(C(=O)c2cc(Br)ccc2NC(=O)NCC(=O)N(C)C)C1	0.6 µM	0.46 µM	5.6 µM

SMILES	IC50 [1]	Kd [2]	EC50 (Hepatitis C virus)
C[C@@H]1C[C@H](C)CN(C(=O)c2cc(Br)ccc2NC(=O)[C@@H]2CCCN2C(=O)c2cccnc2)C1	0.35 µM	1.28 µM	12.9 µM
C[C@@H]1C[C@H](C)CN(C(=O)c2cc(Br)ccc2NC(=O)CNC(=O)c2ccccc2)C1	0.13 µM	0.54 µM	5.5 µM
C[C@@H]1C[C@H](C)CN(C(=O)c2cc(Br)ccc2NC(=O)[C@@H]2C[C@@H](O)CN2C(=O)c2ccco2)C1	1.03 µM	0.15 µM	3.7 µM
Nc1ccc(Br)cc1C(=O)N1CCCC1	> 500 µM		
C[C@@H]1CN(C(=O)c2cc(Br)ccc2N)C[C@H](C)O1	190 µM	36 µM	
Nc1ccc(Br)cc1C(=O)N1CCc2ccccc2C1	132 µM	210 µM	
C[C@@H]1C[C@H](C)CN(C(=O)c2cc(Br)ccc2NC(=O)CCCC(=O)O)C1	9 µM		
Cc1cc(CNC(=O)Nc2ccc(Br)cc2C(=O)N2C[C@H](C)C[C@H](C)C2)nn1C	0.17 µM	0.37 µM	4.6 µM
Nc1ccc(Br)cc1C(=O)N1CCCCC1	> 500 µM		
C[C@@H]1C[C@H](C)CN(C(=O)c2cc(Br)ccc2NC(=O)CCC(=O)c2ccccn2)C1	0.54 µM	1.85 µM	
C[C@@H]1C[C@H](C)CN(C(=O)c2cc(Br)ccc2NC(=O)CCC(=O)N2CCOCC2)C1	0.25 µM		7.4 µM
C[C@@H]1C[C@H](C)CN(C(=O)c2cc(Br)ccc2NC(=O)CCC(=O)N(C)C)C1	0.4 µM	0.3 µM	6.1 µM
C[C@@H]1C[C@H](C)CN(C(=O)c2cc(Br)ccc2NC(=O)CNC(=O)c2ccco2)C1	0.25 µM	1.02 µM	8.7 µM
C[C@@H]1C[C@H](C)CN(C(=O)c2cc(Br)ccc2N)C1	17 µM		
C[C@@H]1C[C@H](C)CN(C(=O)c2cc(Br)ccc2NC(=O)CCC(N)=O)C1	4.3 µM	9.4 µM	
C[C@@H]1C[C@H](C)CN(C(=O)c2cc(Br)ccc2NC(=O)CCC(=O)O)C1	1 µM		22.8 µM
